Four compounds from ChEMBL document CHEMBL1149433, “PABA/NO as an anticancer lead: analogue synthesis, structure revision, solution chemistry, reactivity toward glutathione, and in vitro activity” (J Med Chem, 2006) can be followed below.

For series [1], the system named is LOX IMVI. Nature of the series: Cytotoxicity against human melanoma cancer LOXIMVI cell line. Format: functional. A digest of the protocol: (§1)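 Cells grown 24 h at 37 °C in RPMI 1640 with 5% FBS and 2 mM L-glutamine before dosing. Compounds were diluted from DMSO stocks to 10^-8 to 10^-4 M (five log concentrations) and incubated 48 h. Cells were TCA-fixed and stained with sulforhodamine B, with OD read at 515 nm. GI50, TGI and LC50 come from percent growth versus log concentration curves.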

A further series relates to HL-60. Nature of the series: Inhibition of human myeloid leukemia HL60 cell viability. Format: functional, cell-based.
In a further series the test system is NIH3T3. Nature of the series: Cytotoxicity against mouse embryonic fibroblast NIH3T3 cell line. Format: functional, cell-based.
In series [2] the test system is OVCAR-3. Nature of the series: Cytotoxicity against human ovarian cancer OVACAR3 cell line. As to conditions: for CC50: read-out: LC50 (the source's name). Format: functional. The procedure, abridged:
as §1

Series [3] has as its system CAKI-1. Nature of the series: Cytotoxicity against human renal cancer CAKI1 cell line. As to conditions: for CC50: read-out: LC50 (the source's name). Format: functional. A digest of the protocol:
as §1

Series [4] has as its system HCT-15. Kind of series: Cytotoxicity against human colon cancer HCT15 cell line. Format: functional. As to conditions: for CC50: read-out: LC50 (the source's name). A digest of the protocol:
as §1

A short description of series [5]: Solubility in phosphate buffer at 37 degC. Format: physicochemical. A digest of the protocol:
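Maximum solubility was measured in 0.1 M phosphate buffer at pH 7.4 and 37 °C.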

The subject of series [6] is CAKI-1. Kind of series: Cytotoxicity against human renal cancer CAKI1 cell line at 100 uM. Format: functional, cell-based. The procedure, abridged: as §1
Series [7] relates to LOX IMVI. Nature of the series: Cytotoxicity against human melanoma cancer LOXIMVI cell line at 100 uM. Format: functional, cell-based. A digest of the protocol:
as §1

The test system of series [8] is OVCAR-3. Kind of series: Cytotoxicity against human ovarian cancer OVACAR3 cell line at 100 uM. Format: functional, cell-based. A digest of the protocol:
as §1

The subject of series [9] is HCT-15. Nature of the series: Cytotoxicity against human colon cancer HCT15 cell line at 100 uM. Format: functional, cell-based. A digest of the protocol:
as §1

By GI50 is commonly meant the concentration at which growth is held to half of that of the control. A word on the TGI: it is the concentration giving total growth inhibition. A high value points to lower sensitivity of the cells. A word on the IC50: it is the concentration that gives 50% inhibition. In general, solubility refers to the concentration that dissolves in the medium under given conditions.

Converted amounts (≈) assume the structure as drawn. The source made the active and inactive calls. The calls are words filed in the database; no cut-off is given here. Bounds are passed on as bounds.

Take `CNc1ccc(C(=O)Oc2cc(O/N=[N+](\[O-])N(C)C)c([N+](=O)[O-])cc2[N+](=O)[O-])cc1`: the 50% growth inhibitory concentration (GI50) in the series on LOX IMVI [1] is 1.9 µM; in the series with OVCAR-3 [2], 2.6 µM; with CAKI-1 [3], 1.8 µM; in the series on HCT-15 [4], 2 µM. Also, the TGI in the series with LOX IMVI [1] is 4.4 µM; in the series on OVCAR-3 [2], 6.9 µM; in the series with CAKI-1 [3], 4 µM; in the series on HCT-15 [4], 5.3 µM. For the same compound, the results for the 50% inhibitory concentration (IC50) in the series on HL-60 and in the series with NIH3T3 were 6.3 µM and 5.6 µM, respectively. Also, the CC50 in the series on OVCAR-3 [2] was 2.6 µM; with CAKI-1 [3], 8.9 µM; in the series with HCT-15 [4], 19 µM. Besides, the solubility in series [5] is under 2 µM.
Consider `CN(C)/[N+]([O-])=N/Oc1cc(Nc2cccc(C(=O)O)c2)c([N+](=O)[O-])cc1[N+](=O)[O-]`, for which, in the series with LOX IMVI [1], the LC50 (concentration giving 50% net cell kill) stood at 60 µM. In the series on NIH3T3, this compound yielded an IC50 of 80 µM. Also, in the series with OVCAR-3 [2], growth was halved (GI50) at 3.9 µM, net growth stopped (TGI) at 30 µM and the CC50 came to 58 µM. In addition, in the series with CAKI-1 [3], the GI50 was 2.2 µM, the concentration for total growth inhibition (TGI) turned out to be 51 µM and the CC50 is over 100 µM. Also, in the series with HCT-15 [4], it took 20 µM to inhibit growth by half (GI50), the concentration for total growth inhibition (TGI) worked out at 36 µM and the CC50 is 68 µM. Also, the solubility in series [5] was over 2000 µM.
`CN(C)/[N+]([O-])=N/Oc1cc(Nc2ccc(C(=O)O)cc2)c([N+](=O)[O-])cc1[N+](=O)[O-]` returned a concentration for half-maximal inhibition (IC50) with HL-60 of 9.1 µM. In the series with NIH3T3, the IC50 worked out at 73 µM. For the same compound, in the series on OVCAR-3 [2], growth was halved (GI50) at 5.5 µM, the TGI was determined as 9 µM and the CC50 turned out to be 100 µM. The solubility in [5] was over 3000 µM.
As for `CN(c1cccc(C(=O)O)c1)c1cc(O/N=[N+](\[O-])N(C)C)c([N+](=O)[O-])cc1[N+](=O)[O-]`, the results for the IC50 in the series with HL-60 and in the series with NIH3T3 were 11.6 µM and 83 µM, respectively. Further, the outcome with CAKI-1 [6], in the series with LOX IMVI [7], in the series with OVCAR-3 [8] and in the series on HCT-15 [9] was inactive. In [5], this compound displayed a solubility of 3000 µM (≈ 1260 µg/mL).
